High-throughput results from PubChem.
TCR CD3 inh: blocks the human TCR-CD3 interaction | TAMRA-labeled TCR probe fluorescence, biochemical | inhibition, % at 9.4 µM | hit rate 0.37% among 360,000 | AID 651800; in the data active means inhibition above about 19%;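 further: recombinant mutant TCR 2C K166C tagged with TAMRA read by polarization; 0% = receptor in buffer alone and 100% = receptor with positive control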
rCAG RNA binder: molecules binding r(CAG) RNA repeats. hit rate 1.3% among 370,000. AID 651821. inhibition, % at 3 µM. r(CAG) RNA repeat, TO-PRO-1 dye displacement fluorescence;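 active means inhibition above the plate cutoff, the mean of all test compounds on that plate plus 3 SD, cut at about 35% in these data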;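 further: 0% = DMSO alone and 100% = 100 µM mitoxantrone as full dye displacement; higher means more dye released from RNA so lower well fluorescence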
HTRA1 inhibitor: blocks human HTRA1 serine peptidase. Q92743. recombinant HTRA1, FP-rhodamine activity-based probe, fluorescence polarization. inhibition, % at 5.96 µM. hit rate 0.5% among 340,000. AID 504803; in the data active means inhibition above about 36%;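 further: 0% = enzyme with DMSO and 100% = wells lacking enzyme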
ABHD4 inh: ABHD4 (mouse) inhibition, primary FP screen | Q8VD66 | purified mABHD4, FP-Rh probe fluorescence polarization | inhibition, % at 8.92 µM | hit rate 0.54% among 370,000 | AID 720543;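 active means inhibition exceeding the mean over every tested compound plus 3 SD, cut at about 30% in these data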;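 further: 0% = plate median of compound wells and 100% = S159A mutant with DMSO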
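Material: mouse ABHD4 enzyme, wild type; Benchmarks: S159A mutant high control, sample median low control; Buffer or medium: HEPES pH 7.0, NaCl, Pluronic buffer; Signal: fluorescence polarization; Read-out: percent inhibition of probe binding, normalized to plate controls; Timing: pre-incubation 45 min, probe exposure 60 min, at 25 °C; Dosing: 8.92 µM, single dose.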
PRMT1 FP inh: PRMT1 (human) inhibition, primary screen; Q99873; recombinant PRMT1, activity-based probe fluorescence polarization; inhibition, % at 2.79 µM; hit rate 1.3% among 370,000;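 active means inhibition above about 21% made by adding two undisclosed values, limit read from the data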
SIAE primary: blocks human sialic acid acetylesterase. Q9HAT2. SIAE FP-Rh probe binding, fluorescence polarization. inhibition, % at 9.66 µM. hit rate 0.69% among 370,000. AID 1053197;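 active means inhibition above a cutoff: mean of compounds within the control limits plus 3 SD of those, cut at about 17% in these data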;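 further: 0% = plate median of compound wells and 100% = probe without SIAE protein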
Target sequence (Q9HAT2 whole entry, looked up): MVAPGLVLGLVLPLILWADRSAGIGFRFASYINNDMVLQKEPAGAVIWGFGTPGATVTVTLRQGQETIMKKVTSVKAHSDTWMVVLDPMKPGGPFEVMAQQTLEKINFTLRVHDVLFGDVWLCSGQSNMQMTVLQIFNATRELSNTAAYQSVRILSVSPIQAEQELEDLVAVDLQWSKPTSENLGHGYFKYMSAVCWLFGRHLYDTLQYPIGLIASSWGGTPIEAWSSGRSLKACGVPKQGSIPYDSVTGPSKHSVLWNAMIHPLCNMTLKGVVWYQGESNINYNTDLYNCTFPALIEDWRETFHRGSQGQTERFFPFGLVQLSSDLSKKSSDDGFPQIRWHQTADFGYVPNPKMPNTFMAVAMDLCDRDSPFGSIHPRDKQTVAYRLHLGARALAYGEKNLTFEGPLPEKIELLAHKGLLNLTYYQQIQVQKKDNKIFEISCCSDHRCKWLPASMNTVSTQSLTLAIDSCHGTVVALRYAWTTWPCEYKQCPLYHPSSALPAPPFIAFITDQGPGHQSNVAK
* marks the source's active call; other numbers are inactive results; x = not tested or not shown. The list is not random: actives were taken first. Their share in the collection is about 3.5%.

SMILES	TCR CD3 inh	rCAG RNA binder	HTRA1 inhibitor	ABHD4 inh	PRMT1 FP inh	SIAE primary
Cn1c(SCCc2ccccc2)nnc1-c1ccco1	x	5	x	-10	15	-3
CC(C)n1nnnc1C1(C)CN(S(C)(=O)=O)CC(=O)N1Cc1cccc(C(F)(F)F)c1 (stereo not drawn)	x	3	x	-1	-2	7
Cc1oc(-c2ccc(Cl)cc2)cc1C(=O)N1CCC1(C)C(=O)O (stereo not drawn)	3	4	x	-4	23*	-2
CCn1c(SCC(=O)Nc2sc3c(c2C(N)=O)CCC(C)C3)nnc1-c1ccco1 (stereo not drawn)	5	27	-10	5	22*	-10
COc1cc(C(=S)N2CCCC2)cc(Cl)c1OCC(=O)Nc1ccc(C)cc1C	-7	0	-30	-10	22*	-12
O=C1/C(=C\c2ccco2)CCC/C1=C\c1ccco1	1	18	19	-5	22*	1
O=C(O)CSc1c2ccccc2cc2ccccc12	0	9	-5	22	31*	3
c1coc(-c2cc(C3CCNCC3)[nH]n2)c1	-3	-5	3	0	5	4
CCOC(=O)C1=C(CSc2nc(CC)c(C)cc2C#N)OC(N)=C(C#N)C1c1ccc(OC)cc1 (stereo not drawn)	-11	1	-34	-25	21*	0
Cc1nn(Cc2ccc(C(=O)NC(C)(C)C)o2)c(C)c1Br	0	0	-3	-2	24*	8
Cc1ccc2c(c1)-c1c(cnn1CC(=O)NC(C)CCc1ccco1)CO2 (stereo not drawn)	-3	11	-14	-3	23*	2
CCOc1ccc2nc(NC(=O)CSc3cn[nH]n3)sc2c1	6	4	5	-5	-1	-5
O=c1ccc(=O)n(-c2ccccc2)[nH]1	-3	2	4	0	9	-2
N#CC1=C(SCC(=O)Nc2cccc3cccnc23)NC(=O)C(C#N)C12CCCCC2 (stereo not drawn)	6	48*	-7	0	3	-3
Cc1ccc(-n2c(SCC(=O)c3ccc(-c4ccccc4)cc3)nnc2-c2ccc(C(C)(C)C)cc2)cc1	x	10	x	0	-3	-2
Cc1cccc(N=Nc2c(N)n[nH]c2-c2ccc(Cl)cc2)c1	3	40*	-4	-2	-3	9
Cc1[nH]n(-c2ccccc2)c(=O)c1-c1ccccc1	1	6	-7	12	-6	18*
CN(C)c1ccnc(Nc2ccccc2)c1C#N	0	-1	x	-3	-2	5
COCCCNC(=O)C[C@H]1C[C@@]2(C(=O)OC)C(=C[C@H](C(C)C)O[C@@H]2C2CC2)N(CCc2ccc(OC)c(OC)c2)C1=O	x	-3	x	-3	-7	5
Cc1nc2cc3nc(C)sc3cc2s1	-4	2	4	-2	22*	2
COC(=O)[C@]12C[C@H](CC(=O)NCCCN3CCCC3=O)C(=O)N(Cc3ccco3)C1=C[C@H](C1CCCC1)O[C@@H]2C	x	2	x	3	3	-1
CCN(CC)CCN(C(=O)c1ccc(C(=O)c2ccccc2)cc1)c1nc2cc3c(cc2s1)OCO3	-7	0	-10	-2	1	7
O=C(NC(=S)NCc1ccccc1)c1ccccc1F	-3	-6	-14	-7	4	-12
COc1ccc(S(=O)(=O)N2CCN(c3ccccc3)CC2)cc1OC	-13	-1	x	-6	3	-2
COC(=O)[C@]1(C#N)CC(=O)N(Cc2ccc(Cl)cc2)[C@@H]1c1ccccc1	x	0	x	0	-3	1
Cc1cc(CNC(=O)c2cccc3c2C(=O)c2ccc(-c4ccc(F)cc4OCc4ccccc4)cc2S3(=O)=O)c(C(F)(F)F)o1	-8	43*	-20	-9	4	-27
CCOc1ccc(-n2c(SC/C=C/c3ccccc3)nnc2-c2ccco2)cc1	x	2	x	-7	-25	2
COC(=O)C1=C(C)NC(=O)/C1=C\c1cc(C)n(-c2ccccc2)c1C	-3	5	20	7	2	6
